# PMC8798225 (Nature, 2021)
# Substitutions are numbered along the chain they refer to. Numbers in names are those of the source.
# T1: Ubc2 (Saccharomyces cerevisiae, UniProt P06104)
# T1 sequence (P06104 1-172): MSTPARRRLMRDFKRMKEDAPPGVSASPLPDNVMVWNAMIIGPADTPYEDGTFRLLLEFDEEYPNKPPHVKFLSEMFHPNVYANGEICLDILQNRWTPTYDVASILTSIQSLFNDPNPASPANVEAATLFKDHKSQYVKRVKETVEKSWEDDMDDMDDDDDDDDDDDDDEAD
# T2: Ubc2 (Saccharomyces cerevisiae), wild type (Saccharomyces cerevisiae, UniProt P06104 3-152)
# T2 sequence: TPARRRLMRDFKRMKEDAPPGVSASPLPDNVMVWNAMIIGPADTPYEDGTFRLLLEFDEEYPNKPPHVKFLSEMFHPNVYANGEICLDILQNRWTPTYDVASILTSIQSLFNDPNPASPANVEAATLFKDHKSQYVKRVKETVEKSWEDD
# B1: N65A: N65A mutation of Ubc2 (protein, UniProt P06104 1-172, looked up, variant N65A)
# Ubiquitin-conjugating enzyme …: T1 sequence (P06104 1-172) with N65A
# B2: Ubc2 (C88S): catalytically inactive Ubc2 (protein)
# chain: T2 sequence with C86S
# modifications: left off: His tag, N-terminal, state not stated
# Assays:
# [1] = target: T3, Ubr1 (Saccharomyces cerevisiae, UniProt P19812); assay: In vitro Ubr1-dependent ubiquitination assay; format: biochemical; settings: n = 2
# T3 sequence (P19812 whole entry, one chain of several): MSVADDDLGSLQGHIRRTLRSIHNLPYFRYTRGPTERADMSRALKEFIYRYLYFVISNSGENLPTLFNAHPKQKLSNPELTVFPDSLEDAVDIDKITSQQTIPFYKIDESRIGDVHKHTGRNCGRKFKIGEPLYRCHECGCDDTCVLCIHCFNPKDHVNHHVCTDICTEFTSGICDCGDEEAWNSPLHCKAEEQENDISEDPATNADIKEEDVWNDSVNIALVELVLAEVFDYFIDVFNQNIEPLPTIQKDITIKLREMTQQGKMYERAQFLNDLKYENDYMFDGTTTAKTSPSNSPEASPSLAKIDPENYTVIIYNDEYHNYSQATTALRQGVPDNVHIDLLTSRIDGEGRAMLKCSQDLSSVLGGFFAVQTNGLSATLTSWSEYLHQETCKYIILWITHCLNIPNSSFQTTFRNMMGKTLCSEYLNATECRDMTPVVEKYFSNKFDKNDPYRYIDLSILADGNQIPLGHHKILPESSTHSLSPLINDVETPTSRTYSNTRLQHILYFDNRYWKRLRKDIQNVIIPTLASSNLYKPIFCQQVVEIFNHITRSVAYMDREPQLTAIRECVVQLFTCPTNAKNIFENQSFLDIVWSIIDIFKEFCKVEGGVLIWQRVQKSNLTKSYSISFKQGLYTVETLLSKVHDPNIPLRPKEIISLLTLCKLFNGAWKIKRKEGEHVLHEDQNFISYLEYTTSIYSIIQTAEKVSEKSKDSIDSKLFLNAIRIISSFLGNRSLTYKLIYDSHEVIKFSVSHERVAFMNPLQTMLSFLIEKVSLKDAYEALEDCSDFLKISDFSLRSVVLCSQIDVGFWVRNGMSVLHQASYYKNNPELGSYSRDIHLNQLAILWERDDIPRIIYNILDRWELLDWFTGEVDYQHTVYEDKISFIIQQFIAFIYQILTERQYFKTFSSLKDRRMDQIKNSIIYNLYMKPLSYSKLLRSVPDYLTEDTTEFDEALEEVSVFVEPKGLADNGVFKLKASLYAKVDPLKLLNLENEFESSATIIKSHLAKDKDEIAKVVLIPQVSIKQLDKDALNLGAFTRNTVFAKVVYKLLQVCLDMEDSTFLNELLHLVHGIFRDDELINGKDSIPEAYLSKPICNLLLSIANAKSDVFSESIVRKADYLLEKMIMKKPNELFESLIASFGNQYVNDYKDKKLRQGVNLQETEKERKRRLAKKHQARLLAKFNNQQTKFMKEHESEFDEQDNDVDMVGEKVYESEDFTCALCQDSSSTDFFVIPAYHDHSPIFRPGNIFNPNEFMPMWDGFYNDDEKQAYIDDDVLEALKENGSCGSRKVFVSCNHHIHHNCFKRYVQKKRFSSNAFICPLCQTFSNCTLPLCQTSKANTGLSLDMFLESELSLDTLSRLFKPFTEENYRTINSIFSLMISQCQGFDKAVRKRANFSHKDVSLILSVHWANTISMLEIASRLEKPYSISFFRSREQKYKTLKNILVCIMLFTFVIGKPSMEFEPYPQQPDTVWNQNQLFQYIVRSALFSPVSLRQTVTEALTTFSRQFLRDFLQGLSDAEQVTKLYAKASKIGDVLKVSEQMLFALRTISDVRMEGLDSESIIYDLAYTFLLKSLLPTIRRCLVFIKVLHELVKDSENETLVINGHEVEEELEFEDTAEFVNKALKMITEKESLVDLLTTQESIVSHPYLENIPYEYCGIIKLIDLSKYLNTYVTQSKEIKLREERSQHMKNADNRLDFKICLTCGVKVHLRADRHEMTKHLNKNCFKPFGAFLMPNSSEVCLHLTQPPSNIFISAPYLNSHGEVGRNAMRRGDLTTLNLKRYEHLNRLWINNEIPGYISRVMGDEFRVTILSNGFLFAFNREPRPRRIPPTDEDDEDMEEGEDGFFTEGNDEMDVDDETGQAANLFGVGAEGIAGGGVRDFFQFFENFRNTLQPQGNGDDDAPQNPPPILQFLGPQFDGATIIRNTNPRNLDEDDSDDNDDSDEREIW
# Procedure, shortened: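 Multi-turnover reaction at 30 °C in 50 mM HEPES pH 7.5, 0.15 M NaCl, 10 mM MgCl2, 5 mM ATP. It contained 0.1 µM Uba1, 4 µM Ubc2, 0.25 µM Ubr1 (wild-type or mutant at the same level), 80 µM Ub and 5 µM substrate. Substrate was Degron or Ub-Degron labelled at an added C-terminal Cys with fluorescein-5-maleimide. Reactions were stopped in SDS sample buffer and resolved by SDS-PAGE with fluorescence imaging.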
# [2] = target: T3, Ubr1; assay: Single-turnover pulse-chase Ub transfer, elongation step; format: biochemical; settings: 0.5 μM Ubr1, 30 °C, 5 min, n = 2
# [3] = target: T1, Ubc2; assay: Accessibility of the catalytic cysteine; format: biochemical; settings: fluorescein-5-maleimide, presence or absence of synthetic U2BR peptide; average fluorescence, n = 2
# [4] = target: T2, Ubc2 (Saccharomyces cerevisiae), wild …; assay: ITC
molecule,measurement,setting,value
UBLM mutant: Ubr1 Ub binding loop mutant H678A/V679A/L680A/H681A,monoubiquitinated product,[1]; Hs-Type-1 Degron and Type-2 Degron as substrates,accumulation of monoubiquitinated product
same,Ub transfer to Degron versus Ub-Degron,[1]; UBLM mutant of Ubr1,transferred more Ub to Degron than to Ub-Degron
same,polyubiquitination of Degron and Ub-Degron (effect of mutation),"[1]; fluorescent Degron and Ub-Degron, 30 °C, pH 7.5",substantially reduced
same,transfer of fluorescent Ub from Ubc2 to Ub-Degron,[2],failed to transfer fluorescent Ub from Ubc2 to Ub-Degron
"U2BR peptide: free U2BR peptide (Ubr1 1165-1200), Ubc2 binding region (KERKRRLAKKHQARLLAKFNNQQTKFMKEHESEFDE; UniProt P19812 1165-1200, looked up, fragment)",accessibility of the catalytic cysteine (C88) of Ubc2,[3],decreased
same,inhibition of polyubiquitination by free U2BR peptide,[1]; increasing concentrations of synthetic U2BR peptide,inhibited polyubiquitination in a dose-dependent manner
B1,amount of polyubiquitinated Degron,[1]; Ubc2 N65A mutation,increased the amount of polyubiquitinated Degron
"KERKRRLAKKHQARLLAKFNNQQTKFMKEHESEFDE (peptide, UniProt P19812 1165-1200, looked up) [U2BR peptide (Ubr1 1165-1200)]",Kd,[4],143 ± 45 nM
B2,inhibitory effect of pre-mixed inactive Ubc2 on ubiquitination,"[1]; increasing doses up to 12.5 μM pre-mixed with Ubr1 and Degron, then wild-type Ubc2 at 4 μM",Minimal inhibitory effects
